In article PMC9532533 (Acta Pharmaceutica Sinica. B, 2022):

What was measured:
[1] = test system: 32D KIT^D816V xenografts; experiment: In vivo antitumor efficacy, 32D KIT^D816V xenograft; design: species or system nude mice; details: i.g., BID × 12; for mortality and body weight loss: whole period of treatment
[2] = test system: 32D KIT V559D/V654A cells; experiment: Antiproliferation assay, 32D KIT V559D/V654A cells; type: cell-based, murine; details: Mus musculus, read-out: GI50, V559D/V654A
[3] = test system: phosphorylation of KIT^D816V and downstream STAT3 and ERK; experiment: Western blot of KIT signaling in 32D KIT^D816V cells; type: cell-based, murine; details: 4-h treatment
[4] = test system: 32D KIT V559D/N822K cells; experiment: Antiproliferation assay, 32D KIT V559D/N822K cells; type: cell-based, murine; details: Mus musculus, read-out: GI50, V559D/N822K
[5] = test system: 32D KIT V559D cells; experiment: Antiproliferation assay, 32D KIT V559D cells; type: cell-based, murine; details: Mus musculus, read-out: GI50, V559D
[6] = test system: 32D cells; experiment: Antiproliferation assay, normal parent 32D cells; type: cell-based, murine; details: Mus musculus, read-out: 32D cells (GI50, nmol/L)
[7] = Pharmacokinetics in mice; type: in vivo, male ICR (CD-1) mice; details: male, ICR (CD-1), mouse, plasma; for AUC(0-t) / half-life: po, 10 mg/kg
Summary of the method: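 Male ICR (CD-1) mice, n = 3 per route, each given a single dose of test compound: 2 mg/kg i.v. or 10 mg/kg p.o. Plasma drug levels measured by LC/MS/MS, and key PK parameters derived from these concentration data.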

Row | SMILES | TGI (tumor growth inhibition) ([1]; 20 mg/kg) [%] | TGI (tumor growth inhibition) ([1]; 40 mg/kg) [%] | mortality and body weight loss [1] | GI50 [2] [nM] | inhibition of phosphorylation of KIT^D816V and downstream STAT3 and ERK [3] | GI50 [4] [nM] | GI50 [5] [nM] | GI50 [6] [nmol/L] | bioavailability ([7]; oral, 10 mpk) [%] | AUC(0-t) [7] [ng·h/mL] | half-life [7] [h] | suppression of growth of 32D KIT^D816V xenografts ([1]; high dose group 100 mg/kg) [%]
1 | Cc1ccc(C(=O)NCc2ccsc2)cc1C#Cc1cn(C(C)C)c2ncnc(N)c12 [Compound 54] | 45 | 71 | no mortality or obvious body weight loss | 1.1 | potent inhibition effects | 0.8 | 0.09 | > 1000 | 29.9 | 1280 | 2.29 | –
2 | COCCn1cc(C#Cc2cc(C(=O)NCc3ccsc3)ccc2C)c2c(N)ncnc21 [Compound 57] | – | – | no mortality or obvious body weight loss | – | potent inhibition effects | – | – | – | – | 233 | 1.34 | 50
3 | CCn1c(=O)c(-c2cc(NC(=O)Nc3ccccc3)c(F)cc2Br)cc2cnc(NC)cc21 [Ripretinib, ripretinib, reference compound] | – | – | no mortality or obvious body weight loss | – | – | – | – | – | – | – | – | –
